In the library only some 1.9% were active in any assay of this set; here they are far more common.
DSG3 Ab inh: inhibitors of pemphigus antibody binding to human desmoglein-3; DSG3-coupled beads, scFv-anti-DSG3-GFP binding, flow cytometry; stronger effect = lower value; binding (percent of control), % at 10 µM; hit rate 0.48% among 310,000;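 active = binding more than 3 SD below its plate's average and above zero; inconclusive = below that plate limit but binding exactly zero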
Rce1 inhib: inhibitors of yeast Ras-converting enzyme. Q03530. yeast membranes, quenched prenylated peptide cleavage fluorescence. calls only. hit rate 0.27% among 290,000. AID 2563;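 active = fall in fluorescence gain of 50% or more versus controls, with final raw signal at or below 3038400; inconclusive = same 50% fall but final raw signal above 3038400; inactive = fall in fluorescence gain under 50%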
Target sequence (Q03530 whole entry, looked up): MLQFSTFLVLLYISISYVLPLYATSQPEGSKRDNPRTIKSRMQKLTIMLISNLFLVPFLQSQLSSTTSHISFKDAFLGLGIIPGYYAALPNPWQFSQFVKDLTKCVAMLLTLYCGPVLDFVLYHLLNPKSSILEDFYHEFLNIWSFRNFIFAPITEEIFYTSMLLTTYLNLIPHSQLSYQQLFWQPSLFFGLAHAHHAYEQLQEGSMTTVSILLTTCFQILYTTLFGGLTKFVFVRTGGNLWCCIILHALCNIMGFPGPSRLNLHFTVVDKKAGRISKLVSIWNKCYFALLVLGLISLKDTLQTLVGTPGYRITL
NadD inh: blocks S. aureus nicotinate mononucleotide adenylyltransferase; hit rate 0.78% among 360,000; inhibition, % at 20 µM; AID 602399; purified NadD enzyme, colorimetric absorbance read-out; in the data active = inhibition above about 26%
Tb MetRS inh: blocks T. brucei methionyl-tRNA synthetase activity; purified T. brucei MetRS, ATP depletion, Kinase-Glo luminescence; inhibition, % at 11.9 µM; hit rate 0.4% among 360,000; AID 624268;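 active = inhibition above a per-plate cutoff of the control wells' mean inhibition plus 3 SD, cut at about 5.5% in these data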
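technique = Kinase-Glo luminescence, ATP depletion format | system = purified MetRS (methionyl-tRNA synthetase) enzyme from Trypanosoma brucei | timing = 15 min preincubation, 2 h reaction, all 25 °C | evaluation = percent inhibition versus plate control medians | dosing = single dose, 11.9 µM final nominal, 0.9% final DMSO | also added = substrates ATP, L-methionine and bulk Escherichia coli tRNA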
core dimer inh: blocks dimerization of HCV core protein | TR-FRET GST/Flag-core106 dimerization, 1536-well | inhibition, % at 5 µM | hit rate 0.33% among 300,000;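 active = inhibition above the mean of all tested compounds plus 3 SD, set per screening campaign, cut at about 45% in these data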
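test system = GST/Flag-tagged HCV core106 proteins | probe or stimulus = Eu donor and XL665 acceptor anti-tag antibodies | times = compound-protein-antibody incubation 4 h at 22.5 °C | signal = TR-FRET, excitation 340 nm, emission 617 and 671 nm | measure = percent inhibition of core106 dimerization signal | controls = wells lacking GST-core106 and wells with excess unlabelled core106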
NadD inh conf: NadD (S. aureus) inhibition, single concentration confirmation; shares compounds with NadD inh; purified S. aureus NadD, colorimetric enzyme assay; inhibition, % at 20 µM; hit rate 13% among 2,000; AID 624309; in the data active = inhibition mostly above about 42%, no sharp cut-off; inactive = mostly below about 42%
Large screens that a line does not name were inactive (follow-up assays come after a bar, where shown).

COc1ccc(CNC(=O)C2CCN(S(=O)(=O)c3ccc(-c4nn[nH]n4)cc3)CC2)cc1	none
COc1ccc(NS(=O)(=O)c2ccc3nc(COc4cccc5ccccc45)[nH]c3c2)cc1	NadD inh 37.6 | NadD inh conf inactive
Cc1ccc(-n2nnnc2SCc2nc3sc(C)c(C)c3c(=O)[nH]2)cc1	none
O=C(Cc1ccccc1)Nc1ncnc2c1C(c1ccccc1)c1c(ccc3ccccc13)O2 (configuration not stated)	NadD inh 31.6 (no result: Rce1 inhib, core dimer inh) | NadD inh conf inactive
Cc1cc(C)n2nc(-c3cccc(Br)c3)cc2n1	none
O=c1[nH]c(C(Cl)Cl)nc2sc3c(c12)CCN(Cc1ccccc1)C3	NadD inh 32 | NadD inh conf 59
CCOC(=O)c1ccc(N2CSC3=C(C#N)C(c4ccc(OC)cc4OC)CC(=O)N3C2)cc1 (configuration not stated)	none
Cc1ccc(S(=O)(=O)c2cc3c(=O)n4ccccc4nc3n(Cc3ccco3)c2=N)cc1	NadD inh 43.3 | NadD inh conf inactive
COc1cc(C#Cc2c(-c3cncn3C)n(C)c3ccc(-c4cnc(N5CCOCC5)nc4)cc23)cc(OC)c1	NadD inh 45 (no result: Rce1 inhib, core dimer inh) | NadD inh conf inactive
COc1ccc(-c2nnc(Nc3nc4c(OC)cccc4s3)o2)cc1	NadD inh 31.2 | NadD inh conf inactive
O=C(c1nn2c(C(F)(F)F)cc(-c3ccco3)nc2c1Br)N1CCCc2ccccc21	NadD inh 30.7 (no result: DSG3 Ab inh) | NadD inh conf inactive
Cc1ccc(S(=O)(=O)c2nnn3c2nc(N2CCN(c4ccccn4)CC2)c2ccccc23)cc1C	NadD inh 40 | NadD inh conf inactive
CCN1CCN(Cc2ccc(NC(=O)c3ccc(C)c(NC(=O)c4cc(-c5ccc(Br)cc5)n[nH]4)c3)cc2C(F)(F)F)CC1	NadD inh 31.5 (no result: DSG3 Ab inh) | NadD inh conf inactive
CCCCC(=O)Nc1ccc(NC(=S)NC(=O)c2ccco2)cc1OC	none
Cc1ccc(Cl)cc1Nc1nc(-c2sc(NC(=O)c3ccco3)nc2C)cs1	NadD inh 36.0 | NadD inh conf inactive
Cc1ccc(NC(=O)Cn2c(O)c(N=NC(N)=S)c3ccccc32)cc1	none
COc1cccc(CC(=O)Nc2nc3c(s2)C(=O)CC(C)(C)C3)c1	none
CC(C)(C)NC(=O)c1cc(F)c(F)cc1Cl	none
CC1(C(=O)NS(=O)(=O)c2cccc(OC(F)F)c2)CCN1C(=O)c1ccccc1 (configuration not stated)	none (no result: DSG3 Ab inh, Rce1 inhib, core dimer inh)
N=c1c(C(=O)NCc2ccccc2)cc2c(=O)n3ccccc3nc2n1Cc1ccco1	NadD inh 31.1 | NadD inh conf inactive
COc1cc(C#Cc2c(-c3cncn3C)n(C)c3ccc(-c4cnc(OC)nc4)cc23)cc(OC)c1	NadD inh 30 (no result: Rce1 inhib, core dimer inh) | NadD inh conf inactive
Cc1ccc(Cn2nnc3c(=O)[nH]c(C4CCN(S(=O)(=O)c5ccc(S(=O)(=O)NC6CC6)cc5)CC4)nc32)cc1	NadD inh 30.8 (no result: DSG3 Ab inh) | NadD inh conf 43.8
O=C1NC[C@H](Cc2ccc(O)cc2)N(C[C@@H]2CCCN2C[C@H](Cc2ccccc2)N2C[C@H](Cc3ccc(O)cc3)N(CC3CCCCC3)C(=O)C2=O)C1=O	NadD inh 41 (no result: DSG3 Ab inh, Rce1 inhib, core dimer inh) | NadD inh conf inactive
COC(=O)c1ccc(Cn2nnc3c(=O)[nH]c(C4CCCN(S(=O)(=O)c5cccc(Cl)c5)C4)nc32)cc1 (configuration not stated)	NadD inh 32.6 | NadD inh conf inactive
COc1ccc(/C=C2\OC(=O)c3c(OC)cccc32)cc1OC	none
Cc1cc(/C=C2/C(=N)N3C(c4ccccc4)=CSC3=NC2=O)c(C)n1-c1ccc(Cl)cc1	DSG3 Ab inh inconclusive (no result: Rce1 inhib, core dimer inh)
CC(C)OC(=O)NCN1C(=O)C2C3C=CC(C3)C2C1=O (configuration not stated)	none
CCCCC(=O)Nc1ccc2c(c1)nc1n2CCN(CCOC)C1	none (no result: core dimer inh)
C#CCNC(=O)C1=C[C@H](c2ccc(C(F)(F)F)cc2)C[C@H](OCc2ccc(CO)cc2)O1	none
CC(C)(O)c1ccccc1CC[C@@H](SCC1(CC(=O)O)CC1)c1cccc(/C=C/c2ccc3ccc(Cl)cc3n2)c1	NadD inh 51 | NadD inh conf 56
O=C1NC[C@H](Cc2ccccc2)N(C[C@@H]2CCCN2C[C@H](Cc2ccc(O)cc2)N2C[C@H](Cc3ccccc3)N(CCc3ccccc3)C(=O)C2=O)C1=O	NadD inh 30 (no result: DSG3 Ab inh, Rce1 inhib, core dimer inh) | NadD inh conf inactive
O=C(CCC(=O)N(CC(=O)NC1CCCCC1)c1ccc(F)cc1)Nc1nccs1	none
CC1CCCN(C(=O)COC(=O)Cc2c(F)cccc2Cl)C1 (configuration not stated)	none
N#C/C(=C\c1coc2ccc(O)cc2c1=O)C(=O)Nc1nc2ccccc2s1	NadD inh 30.4 | NadD inh conf inactive
Cc1ccc(Cl)cc1Nc1nc(-c2sc(NC(=O)c3cccc(Cl)c3)nc2C)cs1	none (no result: DSG3 Ab inh, NadD inh, Tb MetRS inh)
CCOc1ccccc1NC(=O)CSC1=C(C#N)C(c2ccco2)C(C(=O)Nc2nc3ccccc3s2)=C(C)N1 (configuration not stated)	NadD inh 42 | NadD inh conf inactive
O=C(COC(=O)c1ccc(Br)o1)Nc1nc2c(F)c(F)c(F)cc2s1	NadD inh 34.4 | NadD inh conf inactive
N#Cc1c(NC2CCCCC2)nc(-c2ccco2)c2c1CCCC2	NadD inh 38 | NadD inh conf inactive
C/C(=N\Nc1nc(-c2cc(C)ccc2C)cs1)c1cc2c(ccc3ccccc32)oc1=O	NadD inh 48, core dimer inh 61 | NadD inh conf inactive
COc1ccccc1/C=N/n1c(N)c(S(=O)(=O)c2cccs2)c2nc3ccccc3nc21	none
c1ccc(-c2cc(-c3nn4c(-c5ccco5)nnc4s3)c3ccccc3n2)cc1	NadD inh 46.6 | NadD inh conf inactive
Cc1ccc(NC(=O)/C(=C/C=C/c2ccccc2)NC(=O)c2ccccc2)cc1	none
CCCCCCC#Cc1cncc(C(=O)NNC(=O)Nc2cc(Cl)cc(Cl)c2)c1	none
N=c1c(C(=O)NCc2ccco2)cc2c(=O)n3ccccc3nc2n1Cc1ccccc1	NadD inh 31.6, core dimer inh 65.2 | NadD inh conf inactive
O=C(NC(=S)Nc1ccccn1)c1ccc(-c2ccccc2)cc1	none (no result: DSG3 Ab inh)
CCn1c(SCC(=O)Nc2cc(C)on2)nc2sc3c(c2c1=O)CCCC3	none
CC(=O)c1ccc(NC(=O)COC(=O)c2c3c(nc4ccccc24)/C(=C\c2cccs2)CCC3)cc1	NadD inh 27 (no result: DSG3 Ab inh) | NadD inh conf inactive
Cc1nc(NC(=O)c2ccco2)sc1-c1csc(Nc2ccc(Cl)cc2)n1	NadD inh 35.9 | NadD inh conf inactive

Assay outcomes from PubChem.
